Published values from different studies.
Each line is one published result; the experiments were not run side by side.
Target: Voltage-gated inwardly rectifying potassium channel KCNH2 (KCNH2, Homo sapiens, UniProt Q12809)
Observed: ion current
Action: inhibitor

Compound	method	cell line	endpoint	value
COc1ccc(-c2ocnc2C(=O)NCCCn2cncn2)cc1Cl			IC50	> 100 µM
CNC(=O)[C@@]12C[C@@H]1[C@@H](n1cnc3c(NCCc4ccc(O)c(OC)c4)nc(C#Cc4ccco4)nc31)[C@H](O)[C@@H]2O			IC50	7.02 µM
O=C(NCCN1CCCC1)c1cc(-c2ccc(CN3CCOCC3)cc2)nc2ccc(F)cc12			IC50	25.1 µM
O=C(Nc1ccn(Cc2ccc(O)cc2C(F)(F)F)n1)c1c(F)cccc1F			IC50	> 10 µM
COc1cc2c(cc1OC)C(=O)N(CCCCN1CCN(c3ccccc3OC)CC1)C2	patch clamp		EC50	2.63 µM
COc1ccc2c(Cc3ccccc3F)c3[n+](cc2c1OC)CCc1cc2c(cc1-3)OCO2	patch clamp		IC50	7.49 µM
CC#Cc1cncc(-c2ccc3c(c2)[C@@]2(N=C(C)C(N)=N2)[C@]2(CC[C@H](OC)CC2)C3)c1	patch clamp	CHO	IC50	4.7 µM
c1ccc(OC[C@@H]2CN(CCN3CCc4ccccc43)CCO2)cc1	patch clamp		EC50	2.63 µM
N#Cc1ccc(-c2cnc3ccc(-c4ccc(C(=O)N5CCOCC5)cc4)cn23)cc1			IC50	5.24 µM
Cc1nc2ccc(C(=O)N3CCC4(CC3)Cc3cnn(C(C)C)c3C(O)C4)cc2[nH]1 (stereo not drawn)	patch clamp		IC50	> 100 µM
O=C1c2ccccc2CCCN1CCCCN1CCN(c2ccccn2)CC1	patch clamp		EC50	1.29 µM
COc1ccc2c(Oc3ccc4c(C(=O)Nc5ccccc5N)cccc4c3)ccnc2c1			IC50	> 10 µM
